Columns and labels:
Stromelysin-1 [1] = target: T1, Stromelysin-1 (Homo sapiens, UniProt P08254); experiment: In vitro inhibitory activity against matrix metalloprotease -3 (stromelysin)
[2] = target: 72 kDa type IV collagenase (Homo sapiens, UniProt P08253); experiment: In vitro inhibitory activity against matrix metalloprotease -2 (gelatinase-A)
Interstitial collagenase = target: T2, Interstitial collagenase (Homo sapiens, UniProt P03956); experiment: In vitro inhibitory activity against matrix metalloprotease -1 (collagenase-1)
T2 sequence (P03956 whole entry): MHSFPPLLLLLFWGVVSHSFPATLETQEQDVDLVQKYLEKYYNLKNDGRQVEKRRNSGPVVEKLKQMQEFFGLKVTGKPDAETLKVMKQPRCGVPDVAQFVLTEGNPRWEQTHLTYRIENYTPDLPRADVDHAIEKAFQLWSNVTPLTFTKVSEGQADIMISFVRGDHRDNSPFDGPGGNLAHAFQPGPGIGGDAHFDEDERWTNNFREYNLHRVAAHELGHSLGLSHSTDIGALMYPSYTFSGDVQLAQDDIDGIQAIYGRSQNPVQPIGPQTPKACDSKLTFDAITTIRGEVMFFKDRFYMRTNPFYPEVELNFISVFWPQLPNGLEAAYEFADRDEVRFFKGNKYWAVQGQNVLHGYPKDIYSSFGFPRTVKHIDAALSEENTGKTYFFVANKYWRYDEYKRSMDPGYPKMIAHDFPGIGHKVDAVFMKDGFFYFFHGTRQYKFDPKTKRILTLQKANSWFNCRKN

Matrilysin = target: T3, Matrilysin (Homo sapiens, UniProt P09237); experiment: In vitro inhibitory activity against matrix metalloprotease-7 (matrilysin, MMP-7)
T3 sequence (P09237 whole entry): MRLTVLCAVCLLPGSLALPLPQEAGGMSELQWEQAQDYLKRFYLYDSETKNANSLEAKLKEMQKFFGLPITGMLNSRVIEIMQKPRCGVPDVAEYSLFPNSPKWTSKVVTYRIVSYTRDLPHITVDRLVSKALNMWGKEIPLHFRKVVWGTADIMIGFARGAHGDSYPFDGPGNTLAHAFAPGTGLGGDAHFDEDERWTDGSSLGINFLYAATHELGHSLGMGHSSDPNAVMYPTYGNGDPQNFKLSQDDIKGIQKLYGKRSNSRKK
Outline: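 Human recombinant truncated enzymes, final MMP-1 8 nM, MMP-3 16 nM, MMP-7 2 nM. Quenched-fluorescence assay with Mca-Pro-Leu-Gly-Leu-Dpa-Ala-Arg-NH₂ (4 µM) in 50 mM Tris pH 7.5, 0.2 M NaCl, 5 mM CaCl₂, 0.02% Brij-35 at 25 °C. Fluorescence (ex 328/em 393 nm) read kinetically for 30 min.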

Collagenase 3 [3] = target: T4, Collagenase 3 (Homo sapiens, UniProt P45452)
Collagenase 3 [4] = target: T4, Collagenase 3; experiment: In vitro inhibitory activity against human recombinant matrix metalloprotease-13 (collagenase-3)
Rattus norvegicus = species on record: Rattus norvegicus; experiment: Time over 100 ng/ml in fasted rats; conditions: in vivo
Collagenase 3 [5] = target: T4, Collagenase 3; remark: listed apart in the source
Stromelysin-1 [6] = target: T1, Stromelysin-1; experiment: Inhibition of matrix metalloprotease-3 (stromelysin)
Outline: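 Human recombinant truncated MMP-3 (E. coli-expressed), 16 nM final, with fluorogenic substrate Mca-Pro-Leu-Gly-Leu-Dpa-Ala-Arg-NH₂ at 4 µM, 25 °C, in 50 mM Tris pH 7.5, 0.2 M NaCl, 5 mM CaCl₂, 0.02% Brij-35.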

[7] = Pharmacokinetic half time was determined intravenously in rats.; type: ADME, organism-based; conditions: rat, in vivo, iv
Outline: (§1)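 Single-compound study in male Sprague-Dawley rats, dosed intravenously and orally in a parallel-group design. Parameters were derived from mean plasma concentration-time profiles.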

[8] = Mean (%CV) PK parameters for Vdss(mL/kg).; type: ADME, organism-based; conditions: rat, in vivo; read-out: Vdss; outline: as §1
[9] = Oral bioavailability measured by the ratio of […] area under concentration.; type: ADME, organism-based; conditions: rat, in vivo; outline: as §1
[10] = Compound demonstarted an oral bioavailability of […]% with the half-life time as given in rats.; type: ADME, organism-based; conditions: rat, in vivo
[11] = Mean (%CV) PK parameters for CL(mL/min/kg).; type: ADME, organism-based; conditions: rat, in vivo; outline: as §1

Sequence of 72 kDa type IV collagenase (P08253 whole entry): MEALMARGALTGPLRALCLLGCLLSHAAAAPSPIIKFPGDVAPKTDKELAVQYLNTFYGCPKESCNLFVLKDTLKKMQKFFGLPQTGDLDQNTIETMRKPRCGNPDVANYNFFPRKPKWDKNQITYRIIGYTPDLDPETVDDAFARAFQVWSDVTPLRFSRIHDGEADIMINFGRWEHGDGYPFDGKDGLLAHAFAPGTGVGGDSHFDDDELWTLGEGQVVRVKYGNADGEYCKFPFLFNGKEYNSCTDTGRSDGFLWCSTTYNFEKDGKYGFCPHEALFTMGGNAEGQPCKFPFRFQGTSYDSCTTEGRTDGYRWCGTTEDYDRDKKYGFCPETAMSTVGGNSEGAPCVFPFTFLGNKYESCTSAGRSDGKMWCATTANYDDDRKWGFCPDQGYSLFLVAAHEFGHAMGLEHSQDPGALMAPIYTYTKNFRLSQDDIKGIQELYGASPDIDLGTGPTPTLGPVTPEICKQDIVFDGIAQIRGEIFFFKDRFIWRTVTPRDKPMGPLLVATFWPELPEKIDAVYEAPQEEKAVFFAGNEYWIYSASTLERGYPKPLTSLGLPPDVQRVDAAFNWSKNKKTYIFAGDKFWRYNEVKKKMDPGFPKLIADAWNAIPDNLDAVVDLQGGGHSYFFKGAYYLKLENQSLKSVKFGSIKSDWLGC
T1 sequence (P08254 whole entry): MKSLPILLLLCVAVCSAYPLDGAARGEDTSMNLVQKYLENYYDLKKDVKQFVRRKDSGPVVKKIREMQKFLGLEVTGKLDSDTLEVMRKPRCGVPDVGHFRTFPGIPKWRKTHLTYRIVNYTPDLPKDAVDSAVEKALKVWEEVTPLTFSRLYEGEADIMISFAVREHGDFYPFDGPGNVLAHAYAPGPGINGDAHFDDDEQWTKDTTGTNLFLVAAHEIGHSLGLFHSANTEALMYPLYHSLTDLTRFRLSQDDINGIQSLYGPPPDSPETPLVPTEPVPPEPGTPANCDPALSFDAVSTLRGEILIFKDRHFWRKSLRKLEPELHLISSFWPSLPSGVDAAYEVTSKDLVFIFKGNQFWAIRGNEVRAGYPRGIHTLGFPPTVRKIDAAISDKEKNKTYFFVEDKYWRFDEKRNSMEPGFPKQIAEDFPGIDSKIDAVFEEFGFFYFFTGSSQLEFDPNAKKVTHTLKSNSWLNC

Row | Compound | IC50 (Stromelysin-1 [1]) | IC50 [2] | IC50 (Interstitial collagenase) | IC50 (Matrilysin) | IC50 (Collagenase 3 [3]) | IC50 (Collagenase 3 [4]) | Time over 100ng/ml (Rattus norvegicus) | IC50 (Collagenase 3 [5]) | IC50 (Stromelysin-1 [6]) | half-life [7] | Vd [8] | bioavailability [9] | half-life [10] | clearance [11]
1 | CCCCOc1ccc(S(=O)(=O)N2C[C@@H](N3CCS(=O)(=O)CC3)C[C@@H]2C(=O)NO)cc1 | 12 nM | 7 nM | > 1000 nM | 3400 nM | 0.9 nM | – | – | – | – | – | – | – | – | –
2 | CCCCOc1ccc(S(=O)(=O)N2C[C@@H](N3C(=O)NC(SC)C3=O)C[C@@H]2C(=O)NO)cc1 (stereo not given in full) | 42 nM | 49 nM | 750 nM | 850 nM | – | < 0.5 nM | – | – | – | – | – | – | – | –
3 | CCCOc1ccc(S(=O)(=O)N2C[C@@H](N3CCOCC3)C[C@@H]2C(=O)NO)cc1 | 7 nM | – | 490 nM | 16500 nM | – | 1 nM | 4.5 h | – | – | – | – | – | – | –
4 | COCCOc1ccc(S(=O)(=O)N2C[C@@H](N3C(=O)CN(C)C3=O)C[C@@H]2C(=O)NO)cc1 | 26 nM | 1 nM | 1800 nM | 9100 nM | 4.4 nM | – | 0 h | – | – | – | – | – | – | –
5 | COc1ccc(S(=O)(=O)N[C@H]2C[C@H](C(=O)NO)N(S(=O)(=O)c3ccc(OC)cc3)C2)cc1 | 36 nM | 3 nM | 350 nM | 3000 nM | – | 2 nM | – | – | – | – | – | – | – | –
6 | C=CCN1CC(=O)N([C@H]2C[C@H](C(=O)NO)N(S(=O)(=O)c3ccc(OCCC)cc3)C2)C1=O | 11 nM | 0.8 nM | 350 nM | 2600 nM | – | 0.4 nM | – | – | – | – | – | – | – | –
7 | CCCN(C(=O)[C@@H](O)CCc1ccccc1)[C@H]1C[C@H](C(=O)NO)N(S(=O)(=O)c2ccc(OC)cc2)C1 | 12 nM | 0.6 nM | 260 nM | – | – | – | – | 0.5 nM | – | – | – | – | – | –
8 | COc1ccc(S(=O)(=O)N2C[C@@H](N(Cc3cccnc3)S(C)(=O)=O)C[C@@H]2C(=O)NO)cc1 | 6 nM | 2 nM | 74 nM | 2700 nM | – | 1 nM | 0 h | – | – | – | – | – | – | –
9 | CCCCOc1ccc(S(=O)(=O)N2C[C@@H](N3C(=O)CN(C)C3=O)C[C@@H]2C(=O)NO)cc1 | – | – | – | 1600 nM | – | – | 0 h | – | 2 nM | – | – | – | – | –
10 | CCCCOc1ccc(S(=O)(=O)N2C[C@@H](N3CCOCC3)C[C@@H]2C(=O)NO)cc1 | 5 nM | 4 nM | 920 nM | 5400 nM | 0.6 nM | – | 3.5 h | – | – | 0.4 h | 0.408 L/kg | 6% | 1.7 h | 30 mL/min/kg
11 | CCCCOc1ccc(S(=O)(=O)N2C[C@@H](N3C(=O)NC(C)(C)C3=O)C[C@@H]2C(=O)NO)cc1 | 3 nM | 2 nM | 780 nM | 450 nM | < 0.5 nM | – | – | – | – | – | – | – | – | –
12 | C=CCN1CC(=O)N([C@H]2C[C@H](C(=O)NO)N(S(=O)(=O)c3ccc(OCCCC)cc3)C2)C1=O | 7 nM | – | 480 nM | 1000 nM | – | 0.4 nM | 4 h | – | – | – | – | – | – | –

— ChEMBL document CHEMBL1133563, “Development of new hydroxamate matrix metalloproteinase inhibitors derived from functionalized 4-aminoprolines” (J Med Chem, 2000)
